Reference: ChEMBL document CHEMBL1177731, “Complementarity between a docking and a high-throughput screen in discovering new cruzain inhibitors” (J Med Chem, 2010)
Activity calls are given as the source filed them. The rule behind the calls is not given here.

How the values were obtained:
Cruzipain [1] = target: T1, Cruzipain (Trypanosoma cruzi, UniProt P25779); assay: Inhibition of Trypanosoma cruzi cruzain assessed as Z-Phe-Arg-aminomethylcoumarin cleavage
[2] = Inhibition of beta lactamase
In short: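 AmpC β-lactamase (1 nM final) with CENTA substrate (100 μM final; Km 48 μM) in 50 mM potassium phosphate, pH 7.0. Cleavage was read as absorbance at 405 nm over 3 min, and activity was taken from initial rates. Each compound was run twice: without Triton X-100 after a 5 min enzyme preincubation before substrate, and with 0.01% Triton X-100 with no preincubation. Inhibition was then compared between the two conditions.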

Cruzipain [3] = target: T1, Cruzipain; assay: Inhibition of Trypanosoma cruzi cruzain assessed as Z-Phe-Arg-aminomethylcoumarin cleavage by competitive binding assay
In short: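 Cruzain (0.4 nM) in 0.1 M sodium acetate pH 5.5, 5 mM DTT, 0.01% Triton X-100. Each compound tested at four or more concentrations against seven Z-FR-AMC levels (0.31-20 μM, 2-fold steps). Activity from initial rates over 5 min. Ki derived from Lineweaver-Burk and Dixon plots.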

T1 sequence (P25779 whole entry): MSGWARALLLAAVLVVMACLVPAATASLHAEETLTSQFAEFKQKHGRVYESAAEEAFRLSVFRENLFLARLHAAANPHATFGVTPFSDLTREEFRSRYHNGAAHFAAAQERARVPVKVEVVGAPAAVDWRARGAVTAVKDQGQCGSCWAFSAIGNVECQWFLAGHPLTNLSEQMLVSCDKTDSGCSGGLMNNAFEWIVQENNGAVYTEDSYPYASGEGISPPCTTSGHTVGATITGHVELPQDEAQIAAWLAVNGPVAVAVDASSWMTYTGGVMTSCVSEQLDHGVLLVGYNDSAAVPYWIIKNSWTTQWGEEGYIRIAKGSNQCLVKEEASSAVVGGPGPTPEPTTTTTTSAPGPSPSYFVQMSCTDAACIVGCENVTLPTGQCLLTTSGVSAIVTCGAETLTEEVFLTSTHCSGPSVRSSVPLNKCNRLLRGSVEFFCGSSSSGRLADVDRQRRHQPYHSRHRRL

| SMILES | IC50 (Cruzipain [1]) [µM] | inhibition [2] | Ki (Cruzipain [3]) [µM] |
| --- | --- | --- | --- |
| O=C(CNC(=O)c1ccc(Cl)cc1)OC(C(=O)Nc1ccc(Cl)cc1C(F)(F)F)c1ccccc1 (stereo unspecified) | 0.7 | inactive | – |
| COc1ccc(NC(=O)COC(=O)C(CC(C)C)N2C(=O)C3CC=CCC3C2=O)cc1Cl (stereo unspecified) | – | – | 0.8 |
| Cc1cc(NC(=O)COC(=O)C(Cc2c[nH]c3ccccc23)NC(=O)c2ccc(F)cc2)no1 (stereo unspecified) | 3 | inactive | – |
| Cc1ccccc1OCC(=O)NCC(=O)OCC(=O)c1ccc2ccccc2c1 | 0.7 | inactive | – |
| CC(NC(=O)c1ccccc1Cl)C(=O)OC(C(=O)Nc1cc(C(F)(F)F)ccc1Cl)c1ccccc1 (stereo unspecified) | 11 | inactive | – |
| Cc1cc(C(=O)NCC(=O)OC(C(=O)Nc2cc(C(F)(F)F)ccc2Cl)c2ccccc2)ccc1[N+](=O)[O-] (stereo unspecified) | 0.4 | inactive | – |
| CC(C)C(NC(=O)c1ccco1)C(=O)NCC(c1ccco1)N1CCCCC1 (stereo unspecified) | 7 | inactive | 6 |
| Cc1cc(NC(=O)COC(=O)C(Cc2ccccc2)NC(=O)c2ccco2)no1 (stereo unspecified) | 38 | inactive | – |
| COCCn1c(C)cc(C(=O)COC(=O)CNC(=O)c2ccccc2)c1C | 18 | inactive | – |
| O=C(CNC(=O)c1ccccc1)OC(C(=O)Nc1cc(C(F)(F)F)ccc1Cl)c1ccccc1 (stereo unspecified) | 0.3 | inactive | 0.065 |
| Clc1ccc2[nH]c3c(NCCCN4CCOCC4)ncnc3c2c1 | – | – | 2 |
| O=C(CNC(=O)c1ccc(Cl)cc1)OCC(=O)c1ccc2c(c1)OCCO2 | 0.5 | inactive | – |
| COc1ccc(Cl)cc1NC(=O)COC(=O)C(CC(C)C)N1C(=O)C2CC=CCC2C1=O (stereo unspecified) | 1 | inactive | – |
